Assay results from ChEMBL document CHEMBL1148605, “Synthesis and preliminary in vitro investigation of bivalent ligands containing homo- and heterodimeric pharmacophores at mu, delta, and kappa opioid receptors” (J Med Chem, 2006).

Assays:
Mu-type opioid receptor [1] = biological target: T1, Mu-type opioid receptor (Homo sapiens, UniProt P35372); test: biochemical; assay type: cell-based, CHO
[2] = biological target: Delta-type opioid receptor (Homo sapiens, UniProt P41143); test: Displacement of [3H]naltrindole from human delta opioid receptor expressed in CHO cells; assay type: cell-based
Method in brief: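 Competition binding on membranes of CHO cells stably expressing human δ receptor, using [3H]naltrindole and 12 compound concentrations. Incubated 3 h at 25 °C in 50 mM Tris-HCl, pH 7.5.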

[3] = biological target: T2, Kappa-type opioid receptor (Homo sapiens, UniProt P41145); test: biochemical; assay type: cell-based, CHO
[4] = biological target: T2, Kappa-type opioid receptor; test: Functional activity at human kappa opioid receptor expressed CHO cells by [35S]GTPgammaS binding assay; assay type: cell-based
[5] = biological target: T2, Kappa-type opioid receptor; test: Activity at human kappa opioid receptor expressed in CHO cells by [35S]GTP-gamma-S binding assay; assay type: functional, cell-based
Mu-type opioid receptor [6] = biological target: T1, Mu-type opioid receptor; test: Activity at human mu opioid receptor expressed in CHO cells by [35S]GTP-gamma-S binding assay; assay type: functional, cell-based
Mu-type opioid receptor [7] = biological target: T1, Mu-type opioid receptor; test: Functional activity at human mu opioid receptor expressed in CHO cells by [35S]GTP-gamma-S binding assay; assay type: cell-based
Method in brief: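 Human µ receptor stably expressed in CHO cells; membranes at 7.5 µg protein/tube, incubated 60 min at 30 °C with 12 compound concentrations, 3 µM GDP and […] [35S]GTPγS in pH 7.4 Tris/MgCl2/NaCl/EGTA buffer. […] Antagonist mode used 200 nM DAMGO. At least 3 experiments in triplicate.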

[8] = Displacement of [3H]naltrindole from human delta opioid receptor expressed in CHO cells
[9] = biological target: T2, Kappa-type opioid receptor; test: Activity at human kappa opioid receptor expressed in CHO cells by [35S]GTPgammaS binding assay at 10 uM; assay type: functional, cell-based
Method in brief: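 Membranes from CHO cells stably expressing human κ receptor (15 µg protein/tube), 12 compound concentrations, 60 min at 30 °C in Tris-HCl/MgCl2/NaCl/EGTA buffer pH 7.4 with 3 µM GDP and […] [35S]GTPγS. Filtration count, expressed as % stimulation over basal, giving Emax and EC50. […] At least 3 experiments in triplicate.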

T2 sequence (P41145 whole entry): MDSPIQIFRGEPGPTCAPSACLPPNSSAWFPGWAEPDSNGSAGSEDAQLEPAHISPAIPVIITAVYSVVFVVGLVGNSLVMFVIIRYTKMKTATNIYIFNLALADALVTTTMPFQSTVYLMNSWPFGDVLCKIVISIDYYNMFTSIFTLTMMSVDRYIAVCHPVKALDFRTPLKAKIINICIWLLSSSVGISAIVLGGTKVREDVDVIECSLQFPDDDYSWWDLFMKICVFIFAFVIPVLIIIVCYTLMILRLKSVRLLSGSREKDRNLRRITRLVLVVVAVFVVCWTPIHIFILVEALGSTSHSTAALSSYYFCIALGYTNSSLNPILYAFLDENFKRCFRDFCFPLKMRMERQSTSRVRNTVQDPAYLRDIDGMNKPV
Sequence of Delta-type opioid receptor (P41143 whole entry): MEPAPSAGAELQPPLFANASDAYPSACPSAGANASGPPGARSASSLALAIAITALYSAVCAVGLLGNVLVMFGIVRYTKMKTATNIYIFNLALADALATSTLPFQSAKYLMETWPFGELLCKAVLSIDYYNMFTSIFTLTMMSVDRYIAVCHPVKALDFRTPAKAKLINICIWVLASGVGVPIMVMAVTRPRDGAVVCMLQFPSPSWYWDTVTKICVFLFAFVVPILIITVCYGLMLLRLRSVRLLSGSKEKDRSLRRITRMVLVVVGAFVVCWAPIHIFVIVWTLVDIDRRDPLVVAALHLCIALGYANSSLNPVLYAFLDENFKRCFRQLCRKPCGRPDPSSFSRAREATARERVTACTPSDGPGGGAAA
T1 sequence (P35372 whole entry): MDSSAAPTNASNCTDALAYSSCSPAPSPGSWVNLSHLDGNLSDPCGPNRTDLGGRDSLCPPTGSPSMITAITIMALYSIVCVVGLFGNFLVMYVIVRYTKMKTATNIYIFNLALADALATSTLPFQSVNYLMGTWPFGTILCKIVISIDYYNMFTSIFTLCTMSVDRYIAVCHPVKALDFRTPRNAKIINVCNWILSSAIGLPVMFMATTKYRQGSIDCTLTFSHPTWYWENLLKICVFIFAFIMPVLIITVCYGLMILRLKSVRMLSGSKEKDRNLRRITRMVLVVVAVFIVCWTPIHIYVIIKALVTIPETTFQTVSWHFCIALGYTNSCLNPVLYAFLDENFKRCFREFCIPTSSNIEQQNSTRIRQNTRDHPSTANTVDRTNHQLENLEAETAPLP

Row | Structure (SMILES) | Ki (Mu-type opioid receptor [1]) [nM] | Ki [2] [nM] | Ki [3] [nM] | Activity ([4]; filed as agonist) | EC50 [5] [nM] | Emax [5] [%] | EC50 (Mu-type opioid receptor [6]) [nM] | Emax (Mu-type opioid receptor [6]) [%] | other results
1 | O=C(/C=C/C=C/C(=O)Oc1ccc2c(c1)[C@@]13CCCCC1[C@@H](C2)N(CC1CCC1)CC3)Oc1ccc2c(c1)[C@@]13CCCCC1[C@@H](C2)N(CC1CCC1)CC3 (some centres not stated) | 2.8 | 28 | 0.62 | Agonist | 17 | 91 | 19 | 96 | Activity (Mu-type opioid receptor [7]; filed as agonist): Agonist
2 | O=C(CCCCCCCCC(=O)Oc1ccc2c(c1)[C@@]13CCCCC1[C@@H](C2)N(C[C@@H]1CCCO1)CC3)Oc1ccc2c(c1)[C@@]13CCCCC1[C@@H](C2)N(C[C@@H]1CCCO1)CC3 (some centres not stated) | 0.67 | 8.3 | 1.2 | Agonist | 8.8 | 140 | 12 | 69 | IC50 (Mu-type opioid receptor [6]): 360 nM; Imax (Mu-type opioid receptor [6]): 48%
3 | O=C(/C=C/C(=O)Nc1ccc2c(c1)[C@@]13CCCCC1[C@@H](C2)N(CC1CCC1)CC3)Nc1ccc2c(c1)[C@@]13CCCCC1[C@@H](C2)N(CC1CCC1)CC3 (some centres not stated) | 13 | 160 | 7.3 | – | – | – | – | – | –
4 | O=C(CCC(=O)Nc1ccc2c(c1)[C@@]13CCCCC1[C@@H](C2)N(CC1CCC1)CC3)Nc1ccc2c(c1)[C@@]13CCCCC1[C@@H](C2)N(CC1CCC1)CC3 (some centres not stated) | 3.3 | – | 3.8 | – | – | – | – | – | –
5 | CN1CC[C@]23c4c5ccc(OC(=O)CCCCCCCCC(=O)Oc6ccc7c(c6)[C@@]68CCCCC6[C@@H](C7)N(CC6CCC6)CC8)c4O[C@H]2[C@@H](O)C=C[C@H]3[C@H]1C5 (some centres not stated) | 0.22 | 3.9 | 0.11 | Agonist | 2.3 | 150 | 2.5 | 110 | Activity (Mu-type opioid receptor [7]; filed as agonist): Agonist
6 | Nc1ccc2c(c1)[C@@]13CCCC[C@H]1[C@@H](C2)N(CC1CCC1)CC3 | 3.7 | – | 1.8 | – | – | – | – | – | –
7 | O=C(CCC(=O)Oc1ccc2c(c1)[C@@]13CCCCC1[C@@H](C2)N(CC1CCC1)CC3)Oc1ccc2c(c1)[C@@]13CCCCC1[C@@H](C2)N(CC1CCC1)CC3 (some centres not stated) | 0.16 | 9.4 | 0.076 | – | – | – | – | – | –
8 | C#CCN1CC[C@]23CCCCC2[C@H]1Cc1ccc(OC(=O)CCCCCCCCC(=O)Oc2ccc4c(c2)[C@@]25CCCCC2[C@@H](C4)N(CC#C)CC5)cc13 (some centres not stated) | 14 | 190 | 10 | – | – | – | – | – | –
9 | C[C@@H](NC(=O)[C@@H](N)Cc1ccc(O)cc1)C(=O)NCC(=O)N(C)[C@@H](Cc1ccccc1)C(=O)NCCO | – | – | – | – | – | – | – | – | Activity (Mu-type opioid receptor [7]; filed as agonist): Agonist
10 | O=C(CCCCCCCCC(=O)Oc1ccc2c(c1)[C@@]13CCCCC1[C@@H](C2)N(CC1CC1)CC3)Oc1ccc2c(c1)[C@@]13CCCCC1[C@@H](C2)N(CC1CCC1)CC3 (single isomer, unassigned; (-)) | 0.34 | 4.4 | 0.23 | Agonist | 2.5 | 110 | 2.9 | 41 | IC50 (Mu-type opioid receptor [6]): 96 nM; Imax (Mu-type opioid receptor [6]): 64%; Activity (Mu-type opioid receptor [7]; filed as partial agonist): Partial agonist
11 | Oc1ccc2c(c1)[C@@]13CCCCC1[C@@H](C2)N(C[C@@H]1CCCO1)CC3 (some centres not stated) | 0.01 | – | 0.15 | – | – | – | – | – | Ki [8]: 0.27 nM
12 | Oc1ccc2c(c1)[C@]13CCCCC1[C@H](C2)N(CC1CCC1)CC3 (single isomer, unassigned; (+)) | – | > 10000 | 55 | – | – | – | – | – | –
13 | C#CCN1CC[C@]23CCCC[C@H]2[C@H]1Cc1ccc(O)cc13 | 0.003 | – | 0.003 | – | – | – | – | – | Ki [8]: 0.62 nM
14 | Oc1ccc2c(c1)[C@@]13CCCC[C@H]1[C@@H](C2)N(CC1CC1)CC3 | – | – | – | – | – | – | – | – | Activity (Mu-type opioid receptor [7]; filed as partial agonist): Partial agonist
15 | O=C(CCCCCCCCC(=O)Oc1ccc2c(c1)[C@]13CCCCC1[C@H](C2)N(CC1CCC1)CC3)Oc1ccc2c(c1)[C@@]13CCCCC1[C@@H](C2)N(CC1CCC1)CC3 (single isomer, unassigned; (+)) | 2.2 | 23 | 1.2 | Agonist | 7.9 | 77 | – | 28 | IC50 (Mu-type opioid receptor [6]): 460 nM; Imax (Mu-type opioid receptor [6]): 71%
16 | O=C(O)CCCCCCCCC(=O)Oc1ccc2c(c1)[C@@]13CCCCC1[C@@H](C2)N(CC1CCC1)CC3 (some centres not stated) | 0.71 | 18 | 0.29 | Agonist | 2.8 | 75 | 3 | 110 | Activity (Mu-type opioid receptor [7]; filed as agonist): Agonist
17 | O=C(CCCCCCCCC(=O)Nc1ccc2c(c1)[C@@]13CCCCC1[C@@H](C2)N(CC1CCC1)CC3)Nc1ccc2c(c1)[C@@]13CCCCC1[C@@H](C2)N(CC1CCC1)CC3 (some centres not stated) | 5.7 | 38 | 7.5 | – | – | – | – | – | –
18 | Oc1ccc2c(c1)[C@@]13CCCC[C@H]1[C@@H](C2)N(CC1CCC1)CC3 | – | – | – | Agonist | – | – | – | – | Imax (Mu-type opioid receptor [6]): 50%; Activity (Mu-type opioid receptor [7]; filed as partial agonist): Partial agonist
19 | O=C(CCCCCCCCC(=O)Oc1ccc2c(c1)[C@]13CCCCC1[C@H](C2)N(CC1CCC1)CC3)Oc1ccc2c(c1)[C@]13CCCCC1[C@H](C2)N(CC1CCC1)CC3 (some centres not stated) | 130 | 700 | 130 | – | – | – | – | – | –
20 | O=C(/C=C/C(=O)Oc1ccc2c(c1)[C@@]13CCCC[C@H]1[C@@H](C2)N(CC1CCC1)CC3)Oc1ccc2c(c1)[C@@]13CCCC[C@H]1[C@@H](C2)N(CC1CCC1)CC3 | – | – | 0.08 | – | – | – | – | – | –
21 | O=C(CCCCCCCCC(=O)Oc1ccc2c(c1)[C@@]13CCCCC1[C@@H](C2)N(CC1CCC1)CC3)Nc1ccc2c(c1)[C@@]13CCCCC1[C@@H](C2)N(CC1CCC1)CC3 (some centres not stated) | 0.65 | 12 | 0.38 | – | 8.8 | 55 | 4.4 | 56 | Activity ([4]; filed as partial agonist): Partial agonist; IC50 (Mu-type opioid receptor [6]): 150 nM; Imax (Mu-type opioid receptor [6]): 61%; Imax [9]: 65 µM; Activity (Mu-type opioid receptor [7]; filed as partial agonist): Partial agonist
22 | Oc1ccc2c(c1)[C@]13CCCCC1[C@H](C2)N(CC1CC1)CC3 (single isomer, unassigned; (+)) | – | 13 | – | – | – | – | – | – | –
23 | O=C(CCCCCCCCC(=O)Oc1ccc2c(c1)[C@@]13CCCCC1[C@@H](C2)N(CC1CCC1)CC3)Oc1ccccc1 (some centres not stated) | 0.44 | 11 | 0.3 | Agonist | 3.8 | 170 | 5.1 | 93 | Activity (Mu-type opioid receptor [7]; filed as agonist): Agonist
